# In ChEMBL document CHEMBL4715693, “Synthesis and antiviral properties of novel indole-based thiosemicarbazides and 4-thiazolidinones” (Bioorg Med Chem, 2016):
# Test system: Influenza B virus
# Assay: Antiviral activity against influenza B virus infected in dog MDCK cells assessed as reduction in virus-induced cytopathic effect incubated for 3 to 6 days by light microscopic analysis
# Assay type: functional, organism-based
# Conditions: not given
# Procedure, shortened: (§1)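 MDCK cells, subconfluent, received influenza A or B virus together with serial compound dilutions. Incubated 3–6 days at 35 °C.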
row,SMILES,EC50 [mg/L]
1,O=C(NNC(=S)NCCc1ccccc1)c1[nH]c2ccc(F)cc2c1-c1ccccc1,> 100
2,CN1C(=O)CS/C1=N\NC(=O)c1[nH]c2ccc(F)cc2c1-c1ccccc1,> 100

# Test system: Felid alphaherpesvirus 1
# Assay: Antiviral activity against Feline herpesvirus infected in cat CRFK cells assessed as reduction in virus-induced cytopathic effect incubated for 3 to 6 days by light microscopic analysis
# Assay type: functional, organism-based
# Conditions: Felid alphaherpesvirus 1, CRFK
row,SMILES,EC50 [mg/L]
1,O=C(NNC(=S)NCCc1ccccc1)c1[nH]c2ccc(F)cc2c1-c1ccccc1,> 100
2,CN1C(=O)CS/C1=N\NC(=O)c1[nH]c2ccc(F)cc2c1-c1ccccc1,> 100

# Test system: Vesicular stomatitis virus
# Assay: Antiviral activity against Vesicular stomatitis virus infected in human HeLa cells assessed as reduction in virus-induced cytopathic effect incubated for 3 to 6 days by light microscopic analysis
# Assay type: functional, organism-based
# Conditions: not given
# Procedure, shortened: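 CPE reduction assay: virus and serial compound dilutions added together to subconfluent HeLa (vesicular stomatitis, Coxsackie B4, respiratory syncytial) or Vero (Coxsackie B4, Sindbis, Punta Toro) cultures. Incubated 3–6 days at 37 °C. Mean ± SEM of three independent tests.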
row,SMILES,EC50 [mg/L]
1,O=C(NNC(=S)NCCc1ccccc1)c1[nH]c2ccc(F)cc2c1-c1ccccc1,> 100
2,CN1C(=O)CS/C1=N\NC(=O)c1[nH]c2ccc(F)cc2c1-c1ccccc1,> 100

# Test system: Coxsackievirus B4
# Assay: Antiviral activity against Human coxsackievirus B4 infected in African green monkey Vero cells assessed as reduction in virus-induced cytopathic effect incubated for 3 to 6 days by light microscopic analysis
# Assay type: functional, organism-based
# Conditions: Enterovirus B
# Procedure, shortened: (§2)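 CPE reduction assay: virus and serial compound dilutions added together to subconfluent HeLa (vesicular stomatitis, Coxsackie B4, respiratory syncytial) or Vero (Coxsackie B4, Sindbis, Punta Toro) cultures. Incubated 3–6 days at 37 °C. […] Mean ± SEM of three independent tests.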
row,SMILES,EC50 [mg/L]
1,O=C(NNC(=S)NCCc1ccccc1)c1[nH]c2ccc(F)cc2c1-c1ccccc1,> 100
2,CN1C(=O)CS/C1=N\NC(=O)c1[nH]c2ccc(F)cc2c1-c1ccccc1,> 100

# Test system: Human alphaherpesvirus 2
# Assay: Antiviral activity against Herpes simplex virus 2 infected in human HEL cells assessed as reduction in virus-induced cytopathic effect incubated for 3 to 6 days by light microscopic analysis
# Assay type: functional, cell-based
# Conditions: Human alphaherpesvirus 2, HEL
row,SMILES,EC50 [mg/L]
1,O=C(NNC(=S)NCCc1ccccc1)c1[nH]c2ccc(F)cc2c1-c1ccccc1,> 100
2,CN1C(=O)CS/C1=N\NC(=O)c1[nH]c2ccc(F)cc2c1-c1ccccc1,> 100

# Test system: Feline coronavirus
# Assay: Antiviral activity against Feline coronavirus infected in cat CRFK cells assessed as reduction in virus-induced cytopathic effect incubated for 3 to 6 days by light microscopic analysis
# Assay type: functional, organism-based
# Conditions: Alphacoronavirus 1, CRFK
row,SMILES,EC50 [mg/L]
1,O=C(NNC(=S)NCCc1ccccc1)c1[nH]c2ccc(F)cc2c1-c1ccccc1,> 100
2,CN1C(=O)CS/C1=N\NC(=O)c1[nH]c2ccc(F)cc2c1-c1ccccc1,> 100

# Test system: MT4
# Assay: Cytotoxicity against human MT4 cells assessed as reduction in cell viability incubated for 3 to 6 days by MTS assay
# Assay type: cell-based
# Conditions: time 3-6 day
# Procedure, shortened: (§3)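 CRFK or MT4 cells were exposed to serial compound dilutions alongside the antiviral assays for 3–6 days at 37 °C.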
row,SMILES,CC50 [mg/L]
1,O=C(NNC(=S)NCCc1ccccc1)c1[nH]c2ccc(F)cc2c1-c1ccccc1,11
2,CN1C(=O)CS/C1=N\NC(=O)c1[nH]c2ccc(F)cc2c1-c1ccccc1,> 125

# Test system: Influenza A virus
# Assay: Antiviral activity against influenza A virus infected in dog MDCK cells assessed as reduction in virus-induced cytopathic effect incubated for 3 to 6 days by light microscopic analysis
# Assay type: functional, organism-based
# Conditions: Influenza A virus, MDCK
# Procedure, shortened: as §1
row,SMILES,EC50 [mg/L]
1,O=C(NNC(=S)NCCc1ccccc1)c1[nH]c2ccc(F)cc2c1-c1ccccc1,> 100
2,CN1C(=O)CS/C1=N\NC(=O)c1[nH]c2ccc(F)cc2c1-c1ccccc1,> 100

# Test system: Human immunodeficiency virus 1
# Assay: Antiviral activity against Human immunodeficiency virus 1 infected in human MT4 cells assessed as reduction in virus-induced cytopathic effect incubated for 3 to 6 days by light microscopic analysis
# Assay type: functional, organism-based
# Conditions: Human immunodeficiency virus 1, MT4
row,SMILES,EC50 [mg/L]
1,O=C(NNC(=S)NCCc1ccccc1)c1[nH]c2ccc(F)cc2c1-c1ccccc1,> 100
2,CN1C(=O)CS/C1=N\NC(=O)c1[nH]c2ccc(F)cc2c1-c1ccccc1,> 100

# Test system: Human respirovirus 3
# Assay: Antiviral activity against Human parainfluenza virus 3 infected in African green monkey Vero cells assessed as reduction in virus-induced cytopathic effect incubated for 3 to 6 days by light microscopic analysis
# Assay type: functional, organism-based
# Conditions: Human respirovirus 3, Vero
row,SMILES,EC50 [mg/L]
1,O=C(NNC(=S)NCCc1ccccc1)c1[nH]c2ccc(F)cc2c1-c1ccccc1,> 100
2,CN1C(=O)CS/C1=N\NC(=O)c1[nH]c2ccc(F)cc2c1-c1ccccc1,> 100

# Test system: Coxsackievirus B4
# Assay: Antiviral activity against Human coxsackievirus B4 infected in human HeLa cells assessed as reduction in virus-induced cytopathic effect incubated for 3 to 6 days by light microscopic analysis
# Assay type: functional, organism-based
# Conditions: Enterovirus B
# Procedure, shortened: as §2
row,SMILES,EC50 [mg/L]
1,O=C(NNC(=S)NCCc1ccccc1)c1[nH]c2ccc(F)cc2c1-c1ccccc1,> 100
2,CN1C(=O)CS/C1=N\NC(=O)c1[nH]c2ccc(F)cc2c1-c1ccccc1,> 100

# Test system: Punta Toro virus
# Assay: Antiviral activity against Punta Toro virus infected in African green monkey Vero cells assessed as reduction in virus-induced cytopathic effect incubated for 3 to 6 days by light microscopic analysis
# Assay type: functional, organism-based
# Conditions: not given
# Procedure, shortened: as §2
row,SMILES,EC50 [mg/L]
1,O=C(NNC(=S)NCCc1ccccc1)c1[nH]c2ccc(F)cc2c1-c1ccccc1,> 100
2,CN1C(=O)CS/C1=N\NC(=O)c1[nH]c2ccc(F)cc2c1-c1ccccc1,> 100

# Test system: Vaccinia virus
# Assay: Antiviral activity against Vaccinia virus infected in human HEL cells assessed as reduction in virus-induced cytopathic effect incubated for 3 to 6 days by light microscopic analysis
# Assay type: functional, organism-based
# Conditions: Orthopoxvirus vaccinia
row,SMILES,EC50 [mg/L]
1,O=C(NNC(=S)NCCc1ccccc1)c1[nH]c2ccc(F)cc2c1-c1ccccc1,> 100
2,CN1C(=O)CS/C1=N\NC(=O)c1[nH]c2ccc(F)cc2c1-c1ccccc1,> 100

# Test system: not listed separately
# Assay: Cytotoxicity against African green monkey Vero cells assessed as changes in cell morphology incubated for 3 to 6 days by light microscopy
# Assay type: cell-based
# Conditions: chlorocebus sabaeus, time 3-6 day
# Procedure, shortened: (§4)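 Uninfected subconfluent cells (Vero or HeLa, as named) exposed to serial compound dilutions in parallel with the CPE assays, 37 °C, 3–6 days. Cell morphology examined by light microscopy; MCC = minimal concentration causing microscopically detectable changes in morphology.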
row,SMILES,MCC [µg/mL]
1,O=C(NNC(=S)NCCc1ccccc1)c1[nH]c2ccc(F)cc2c1-c1ccccc1,10
2,CN1C(=O)CS/C1=N\NC(=O)c1[nH]c2ccc(F)cc2c1-c1ccccc1,20

# Test system: Respiratory syncytial virus
# Assay: Antiviral activity against Respiratory syncytial virus infected in human HeLa cells assessed as reduction in virus-induced cytopathic effect incubated for 3 to 6 days by light microscopic analysis
# Assay type: functional, organism-based
# Conditions: not given
# Procedure, shortened: as §2
row,SMILES,EC50 [mg/L]
1,O=C(NNC(=S)NCCc1ccccc1)c1[nH]c2ccc(F)cc2c1-c1ccccc1,> 100
2,CN1C(=O)CS/C1=N\NC(=O)c1[nH]c2ccc(F)cc2c1-c1ccccc1,> 100

# Test system: Human immunodeficiency virus 2
# Assay: Antiviral activity against Human immunodeficiency virus 2 infected in human MT4 cells assessed as reduction in virus-induced cytopathic effect incubated for 3 to 6 days by light microscopic analysis
# Assay type: functional, organism-based
# Conditions: Human immunodeficiency virus 2, MT4
row,SMILES,EC50 [mg/L]
1,O=C(NNC(=S)NCCc1ccccc1)c1[nH]c2ccc(F)cc2c1-c1ccccc1,> 100
2,CN1C(=O)CS/C1=N\NC(=O)c1[nH]c2ccc(F)cc2c1-c1ccccc1,> 100

# Test system: not listed separately
# Assay: Cytotoxicity against human HEL cells assessed as changes in cell morphology incubated for 3 to 6 days by light microscopy
# Assay type: cell-based
# Conditions: time 3-6 day
# Procedure, shortened: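 Human embryonic lung fibroblasts incubated with serial compound dilutions alongside the antiviral assays, 37 °C, 3–6 days. Morphology inspected by light microscopy; minimal cytotoxic concentration taken as lowest concentration giving minimal morphological change.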
row,SMILES,MCC [µg/mL]
1,O=C(NNC(=S)NCCc1ccccc1)c1[nH]c2ccc(F)cc2c1-c1ccccc1,10
2,CN1C(=O)CS/C1=N\NC(=O)c1[nH]c2ccc(F)cc2c1-c1ccccc1,> 100

# Test system: Sindbis virus
# Assay: Antiviral activity against Sindbis virus infected in African green monkey Vero cells assessed as reduction in virus-induced cytopathic effect incubated for 3 to 6 days by light microscopic analysis
# Assay type: functional, organism-based
# Conditions: not given
# Procedure, shortened: as §2
row,SMILES,EC50 [mg/L]
1,O=C(NNC(=S)NCCc1ccccc1)c1[nH]c2ccc(F)cc2c1-c1ccccc1,> 100
2,CN1C(=O)CS/C1=N\NC(=O)c1[nH]c2ccc(F)cc2c1-c1ccccc1,> 100

# Test system: Human alphaherpesvirus 1
# Assay: Antiviral activity against Herpes simplex virus 1 infected in human HEL cells assessed as reduction in virus-induced cytopathic effect incubated for 3 to 6 days by light microscopic analysis
# Assay type: functional, cell-based
# Conditions: Human alphaherpesvirus 1, HEL
row,SMILES,EC50 [mg/L]
1,O=C(NNC(=S)NCCc1ccccc1)c1[nH]c2ccc(F)cc2c1-c1ccccc1,> 100
2,CN1C(=O)CS/C1=N\NC(=O)c1[nH]c2ccc(F)cc2c1-c1ccccc1,> 100

# Test system: Mammalian orthoreovirus 1
# Assay: Antiviral activity against Mammalian orthoreovirus 1 infected in African green monkey Vero cells assessed as reduction in virus-induced cytopathic effect incubated for 3 to 6 days by light microscopic analysis
# Assay type: functional, organism-based
# Conditions: Mammalian orthoreovirus 1, Vero
row,SMILES,EC50 [mg/L]
1,O=C(NNC(=S)NCCc1ccccc1)c1[nH]c2ccc(F)cc2c1-c1ccccc1,> 100
2,CN1C(=O)CS/C1=N\NC(=O)c1[nH]c2ccc(F)cc2c1-c1ccccc1,> 100

# Test system: not listed separately
# Assay: Cytotoxicity against cat CRFK cells assessed as reduction in cell viability incubated for 3 to 6 days by MTS assay
# Assay type: cell-based, Felis catus
# Conditions: crfk, time 3-6 day
# Procedure, shortened: as §3
row,SMILES,CC50 [mg/L]
1,O=C(NNC(=S)NCCc1ccccc1)c1[nH]c2ccc(F)cc2c1-c1ccccc1,1.9
2,CN1C(=O)CS/C1=N\NC(=O)c1[nH]c2ccc(F)cc2c1-c1ccccc1,> 100

# Test system: not listed separately
# Assay: Cytotoxicity against human HeLa cells assessed as changes in cell morphology incubated for 3 to 6 days by light microscopic analysis
# Assay type: cell-based
# Conditions: time 3-6 day
# Procedure, shortened: as §4
row,SMILES,MCC [µg/mL]
1,O=C(NNC(=S)NCCc1ccccc1)c1[nH]c2ccc(F)cc2c1-c1ccccc1,4

# Test system: not listed separately
# Assay: Cytotoxicity against dog MDCK cells assessed as changes in cell morphology incubated for 3 to 6 days by light microscopy
# Assay type: cell-based, Canis lupus familiaris
# Conditions: time 3-6 day
row,SMILES,MCC [µg/mL]
1,O=C(NNC(=S)NCCc1ccccc1)c1[nH]c2ccc(F)cc2c1-c1ccccc1,2
